This note sets out measurements from ChEMBL document CHEMBL1138829, “Conformationally constrained analogues of diacylglycerol. 21. A solid-phase method of synthesis of diacylglycerol lactones as a prelude to a combinatorial approach for the synthesis of protein kinase C isozyme-specific ligands” (J Med Chem, 2004).

A word on the logP: it is a log measure of how a compound divides between an organic and an aqueous phase. Read a low logP as a more hydrophilic compound. One may read the Ki as the dissociation constant of the complex between target and ligand, obtained from inhibition or displacement.

The nature of series [1]: Partition coefficient (logP). Type of series: physicochemical. The note with it: octanol/water.
Series [2] has as its target T1, Protein kinase C alpha type (Homo sapiens, UniProt P17252). Briefly: (§1) Displacement of [20-3H]phorbol-12,13-dibutyrate (PDBu) from a recombinant protein kinase C alpha with phosphatidylserine. Summed up: (§2)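 Competition binding against [20-3H]PDBu using intact recombinant single isozyme PKC-alpha in presence of phosphatidylserine; tested as crude resin-cleaved and purified samples. ID50 obtained by least-squares fit of theoretical sigmoidal competition curve; Ki calculated from ID50 via standard relationship.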

The target in series [3] is T1, Protein kinase C alpha type. The series is described as §1. Summed up:
as §2
This is another data set of the same source.

The target is the same in series [4]. The description is as §1. In a few lines: as §2
The source holds these as a separate data set.

In the case of `CCCCCCCC/C=C1/CC(CO)(COC(=O)c2ccccc2)OC1=O` (configuration not stated), the lipophilicity (logP) in series [1] was 4.36. Besides, the results for the Ki in series [2] and in series [3] were 45.6 nM and 25.7 nM, respectively.
The like results for `O=C(Cc1ccccc1)OCC1(CO)C/C(=C/c2ccc(-c3ccccc3)cc2)C(=O)O1` (configuration not stated) were, in that order, 4.15, 152 nM and 48 nM.
The like results for `CCCCCCCC/C=C1/CC(CO)(COC(=O)Cc2ccccc2)OC1=O` (configuration not stated) were, in that order, 4.61, 145 nM and 43.3 nM.
The like results for `O=C1OC(CO)(COC(=O)c2ccc(-c3ccccc3)cc2)C/C1=C/c1ccc(-c2ccccc2)cc1` (configuration not stated) were, in that order, 5.66, 83.9 nM and 22.7 nM.
On to `O=C1OC(CO)(COC(=O)c2ccccc2)C/C1=C/c1ccc(-c2ccccc2)cc1` (configuration not stated), for which the logP in series [1] is 3.9. The figures for the inhibitory constant (Ki) in series [2] and in series [3] were 41 nM and 14.1 nM, respectively.
`CCCCCCCCC/C=C1/CC(CO)(COC(=O)c2ccccc2)OC1=O` (configuration not stated) displayed a logP in series [1] of 4.85. Further, the Ki in series [4] is 37 nM; in series [3] it was 20.3 nM.
The like results for `CCCCCCCCC/C=C1/CC(CO)(COC(=O)c2ccc(-c3ccccc3)cc2)OC1=O` (configuration not stated) were, in that order, 6.61, 52.4 nM and 19.1 nM.
For `CCCCCCCC/C=C1/CC(CO)(COC(=O)c2ccc(-c3ccccc3)cc2)OC1=O` (configuration not stated), the lipophilicity (logP) in series [1] came out at 6.12. The Ki in series [2] was 41.8 nM; in series [3], 28 nM.
In series [1], `CCCCCCCCC/C=C1/CC(CO)(COC(=O)Cc2ccccc2)OC1=O` (configuration not stated) yielded a logP of 5.1. The Ki in series [4] is 92.5 nM; in series [3] it was 43.8 nM.
